Test results from publication PMC6859084 (Drug Design, Development and Therapy, 2019).
Where two headings read alike, the source gives them in different places.

What was measured:
LDL-C = conditions: cited from earlier work
[1] = Pharmacokinetics after single oral dose of FDC or loose combination; format: in vivo, human; conditions: FDC to loose combination
Procedure, shortened: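 Healthy subjects, randomized open-label two-period crossover with 14-day washout, fasted overnight, single oral dose with 200 mL water. Heparinized blood drawn pre-dose to 72 h, centrifuged 1,800 rpm 8 min at 4°C, plasma mixed 1:1 with 5% formic acid, stored −70°C. LC-MS/MS (C18, positive ESI, MRM), validated 0.5–200 ng/mL. Non-compartmental parameters; log-transformed GMR from linear mixed-effects model.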

[2] = previously reported; cited from earlier work

Row | Structure (SMILES) | LDL-C reduction (LDL-C; first week after rosuvastatin administration) [%] | LDL-C reduction (LDL-C; second week after rosuvastatin administration) [%] | AUClast Geometric Mean Ratio (90% CI) [1] | Cmax Geometric Mean Ratio (90% CI) [1] | half-life [2] [h]
1 | CC(C)c1nc(N(C)S(C)(=O)=O)nc(-c2ccc(F)cc2)c1/C=C/[C@@H](O)C[C@@H](O)CC(=O)O [Rosuvastatin] | 64 | 90 | 1.02 (0.95–1.09) | 1.09 (0.96–1.22) | 
2 | N[C@@H](CC(=O)N1CCc2c(nc(C(F)(F)F)nc2C(F)(F)F)C1)CN1CC(F)(F)CCC1=O [Gemigliptin] |  |  | 1.02 (0.96–1.09) | 1.08 (0.99–1.18) | 17
